Consider seven compounds from ChEMBL document CHEMBL1154857, “Antimycobacterial flavonoids from the leaf extract of Galenia africana” (J Nat Prod, 2009).

Assay [1] concerns Mycobacterium tuberculosis. Nature of the assay: Antitubercular activity against Mycobacterium tuberculosis H37Rv by radiometric method. It is filed as functional. The gist of the method: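 M. tuberculosis H37Rv (ATCC […], drug-susceptible) tested by the radiometric BACTEC method. MIC was judged from ΔGI against a control vial inoculated at 10⁻² dilution. MBC was also determined. Highest concentration tested was 620.0 µg/mL.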

The test system of assay [2] is Mycolicibacterium smegmatis. Nature of the assay: Antibacterial activity against Mycobacterium smegmatis MC2 155 at 620 ug/ml by microplate dilution method. It is filed as functional, organism-based. The note with it: str. MC2 155. The gist of the method:
(§1)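 M. smegmatis MC2 155 tested by microplate broth dilution. Highest concentration tested was 620.0 µg/mL. Read-out was MIC, and MBC where determined.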

Assay [3] concerns Mycobacterium tuberculosis. As to the kind of experiment: Antitubercular activity against Mycobacterium tuberculosis H37Rv infected in human U937 cells by radiometric method. It counts as functional, U-937.
Assay [4] concerns the target Mycothione reductase (Mycobacterium tuberculosis) (UniProt P9WHH3). As to the kind of experiment: Inhibition of Mycobacterium tuberculosis mycothiol disulfide reductase assessed as NADPH oxidation at 800 uM by Ellmans reagent method. The method, boiled down:
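M. tuberculosis mycothiol disulfide reductase (NADPH-dependent) used with the mycothiol analogue BnOMSH as substrate. Activity was followed as the increase in absorbance at […] from reduction of Ellman's reagent by the BnOMSH formed.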
A general note: Ellman's reagent forms a yellow product with free thiols.

In the next assay the test system is U-937. As to the kind of experiment: Cytotoxicity against human U937 cells. It counts as cell-based.
The test system of assay [5] is Mycobacterium tuberculosis. As to the kind of experiment: Antitubercular activity against Mycobacterium tuberculosis H37Rv infected in human U937 cells at MBC by radiometric method. It is filed as functional, U-937.
Assay [6] has as its system Mycolicibacterium smegmatis. As to the kind of experiment: Antibacterial activity against Mycobacterium smegmatis MC2 155 by microplate dilution method. It is filed as functional. The note with it: str. MC2 155. The gist of the method:
as §1

Values after ≈ are worked out from the molar mass of the structure shown. Active and inactive are the calls of the source. No cut-off for these calls is given here.

Mycothione reductase (Mycobacterium tuberculosis), sequence (P9WHH3 whole entry): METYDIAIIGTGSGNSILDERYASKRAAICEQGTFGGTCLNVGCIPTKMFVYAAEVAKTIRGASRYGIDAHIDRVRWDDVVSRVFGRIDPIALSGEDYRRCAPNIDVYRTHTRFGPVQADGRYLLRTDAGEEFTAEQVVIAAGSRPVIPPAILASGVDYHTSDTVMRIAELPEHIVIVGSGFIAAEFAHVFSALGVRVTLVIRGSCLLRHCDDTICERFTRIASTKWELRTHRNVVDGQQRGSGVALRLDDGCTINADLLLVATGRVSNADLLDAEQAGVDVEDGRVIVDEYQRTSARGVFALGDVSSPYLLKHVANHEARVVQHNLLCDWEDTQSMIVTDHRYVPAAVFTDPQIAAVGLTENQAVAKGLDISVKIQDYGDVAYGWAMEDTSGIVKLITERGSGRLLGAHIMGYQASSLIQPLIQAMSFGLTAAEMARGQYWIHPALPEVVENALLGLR

For the compound `O=C(/C=C/c1cccc(O)c1)c1ccc(O)cc1O`, the figures for the MIC in assay [1] and in assay [3] were 417 µM (≈ 107 µg/mL) and 184 µM (≈ 47.1 µg/mL), respectively. In addition, the MIC (as a rule, the lowest concentration that inhibits growth of the organism) in assay [2] was “inactive”. Besides, the MBC (commonly the lowest tested concentration that kills the bacteria rather than only halting them) in assay [3] was 368 µM (≈ 94.2 µg/mL). Further, the inhibition result in assay [4] was “inactive”. Also, in the assay with U-937, half-maximal inhibition (IC50) was put at 415 µM. Further, in assay [5], the “inhibition (INH)” value is reported as 99.5%.

For `NNC(=O)c1ccncc1` [ISONIAZID], the MIC in assay [1] was 1.4 µM (≈ 0.192 µg/mL); in assay [3] it was 2.9 µM (≈ 0.398 µg/mL).

As to `O=C(O)c1cn(C2CC2)c2cc(N3CCNCC3)c(F)cc2c1=O` [CIPROFLOXACIN], in assay [6], the MBC worked out at 2.2 µM (≈ 0.729 µg/mL) and 1.5 µM (≈ 0.497 µg/mL) was the least that counted as inhibitory (MIC).

`COc1c(O)ccc(C(=O)/C=C/c2cccc(O)c2)c1O`: the IC50 (as a rule, the midpoint of a concentration-inhibition curve) in the assay on U-937 came out at 333 µM.

For the compound `O=C1C[C@@H](c2ccccc2O)Oc2cc(O)cc(O)c21`, the figures for the MIC in assay [1], in assay [3] and in assay [6] were 368 µM (≈ 100 µg/mL), 368 µM (≈ 100 µg/mL) and 110 µM (≈ 30 µg/mL), respectively. Besides, the MBC in assay [3] turned out to be 735 µM (≈ 200 µg/mL); in assay [6], 441 µM (≈ 120 µg/mL). Moreover, the inhibition result in assay [4] was “inactive”. Moreover, the IC50 in the assay on U-937 turned out to be 110 µM. Besides, the “inhibition (INH)” value in assay [5] is 99.5%.

Consider `COc1cccc2c1C(=O)c1c(O)c3c(c(O)c1C2=O)C[C@@](O)(C(=O)CO)C[C@@H]3O[C@H]1C[C@H](N)[C@H](O)[C@H](C)O1` [DOXORUBICIN], for which, in the assay with U-937, the IC50 is 1.1 µM.

On to `O=C(/C=C/c1ccccc1)c1ccc(O)cc1O` [2',4'-DIHYDROXYCHALCONE], for which the MIC in assay [1] was determined as 195 µM (≈ 46.9 µg/mL); in assay [3], 195 µM (≈ 46.9 µg/mL); in assay [6], 469 µM (≈ 113 µg/mL). The MBC in assay [3] was found to be 416 µM (≈ 100 µg/mL); in assay [6], 234 µM (≈ 56.3 µg/mL). Besides, the inhibition entry in assay [4] is “inactive”. In the assay with U-937, this compound showed an IC50 of 80.2 µM. Further, the “inhibition (INH)” value in assay [5] was found to be 99.5%.
